Data on 16 compounds can be found in ChEMBL document CHEMBL1122745, “In the search for new anticancer drugs. 9. Synthesis and anticancer activity of spin-labeled analogues of N,N:N',N':N",N"-Tri-1,2-ethanediylphosphoric triamide and N,N:N',N':N",N"-tri-1,2-ethanediylphosphorothioic triamide” (1984).

Where “and” joins values, the source holds several entries; their conditions need not be identical. Identical values can stand only once.

In assay [1] the test system is Mus musculus. The assay can be described thus: In vivo evaluation of percent increase in life span (ILS) against P388 lymphocytic leukemia in infected CD2F1 male mice and at 6 dose mg/kg. It counts as functional. Summed up: (§1)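 P388 lymphocytic leukemia (10⁶ cells) transplanted into male CD2F1 (CDF1) mice, with intraperitoneal treatment once daily for 9 days following the day of transplantation. Groups of 6. Survival days of treated (T) and control (C) mice were compared, and %ILS was calculated as [(T−C)/C]100.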

The subject of assay [2] is Mus musculus. The assay can be described thus: In vivo evaluation of percent increase in life span (ILS) against P388 lymphocytic leukemia in infected CD2F1 male mice and at 3 dose mg/kg. The assay is classed as functional. A digest of the protocol: as §1
In assay [3] the test system is Mus musculus. The assay can be described thus: In vivo evaluation of 30 day survival against P388 lymphocytic leukemia in CD2F1 male mice at dose mg/kg; out of 6 mice. The assay is classed as functional. Summed up: (§2)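 CD2F1 (CDF1) male mice transplanted with 10⁶ P388 lymphocytic leukemia cells, then dosed intraperitoneally once daily for 9 days starting after the day of transplantation. Groups of 6 mice. Read-out is the number of mice alive at 30 days over the total per group.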

Assay [4] concerns Mus musculus. Put plainly: In vivo evaluation of percent increase in life span (ILS) against P388 lymphocytic leukemia in infected CD2F1 male mice and at 15 dose mg/kg. The assay is classed as functional. A digest of the protocol:
as §1

Assay [5] relates to Mus musculus. Put plainly: (§3) In vivo evaluation of 30 day survival against P388 lymphocytic leukemia in CD2F1 male mice at dose 20 mg/kg; out of 6 mice. The assay is classed as functional, organism-based. Also on record: dose 20 mg/kg. Summed up: as §2
For assay [6], the system named is Mus musculus. The assay can be described thus: In vivo evaluation of percent increase in life span (ILS) against P388 lymphocytic leukemia in infected CD2F1 male mice and at 10 dose mg/kg. The assay is classed as functional. Summed up:
as §1

Assay [7] relates to Mus musculus. Put plainly: (§4) In vivo evaluation of 30 day survival against P388 lymphocytic leukemia in CD2F1 male mice at dose 15 mg/kg; out of 6 mice. It counts as functional. Summed up: as §2
Assay [8] relates to Mus musculus. The assay can be described thus: In vivo evaluation of 30 day survival against P388 lymphocytic leukemia in CD2F1 male mice at dose 10 mg/kg; out of 6 mice. The assay is classed as functional. Summed up: as §2
Assay [9] deals with Mus musculus. Put plainly: In vivo evaluation of percent increase in life span (ILS) against P388 lymphocytic leukemia in infected CD2F1 male mice and at dose. It counts as functional. Summed up: as §1
Assay [10] deals with Mus musculus. The assay is described as §4. It counts as functional. Summed up:
as §2
The source holds these as a separate data set.

Assay [11] concerns Mus musculus. Put plainly: In vivo evaluation of percent increase in life span (ILS) against P388 lymphocytic leukemia in infected CD2F1 male mice and at dose mg/kg. It counts as functional. Summed up:
as §1

Assay [12] concerns Mus musculus. The assay is described as §3. It counts as functional. A digest of the protocol: as §2
Assay [13] has as its system Mus musculus. Put plainly: In vivo evaluation of percent increase in life span (ILS) against P388 lymphocytic leukemia in infected CD2F1 male mice and at 20 dose mg/kg. The assay is classed as functional. Summed up:
as §1

Assay [14] concerns Mus musculus. Described as §3. It counts as functional. A digest of the protocol: as §2
The source holds these as a separate data set.

Assay [15] concerns Mus musculus. The assay can be described thus: In vivo evaluation of percent increase in life span (ILS) against P388 lymphocytic leukemia in infected CD2F1 male mice and at 160 dose mg/kg. The assay is classed as functional. Summed up: as §1
For assay [16], the system named is Mus musculus. The assay can be described thus: (§5) In vivo evaluation of percent increase in life span (ILS) against P388 lymphocytic leukemia in infected CD2F1 male mice and at 80 dose mg/kg. It counts as functional. Summed up:
as §1

Assay [17] relates to Mus musculus. Put plainly: (§6) In vivo evaluation of 30 day survival against P388 lymphocytic leukemia in CD2F1 male mice at dose 80 mg/kg; out of 6 mice. The assay is classed as functional. Summed up: as §2
The test system of assay [18] is Mus musculus. The assay can be described thus: (§7) In vivo evaluation of 30 day survival against P388 lymphocytic leukemia in CD2F1 male mice at dose 160 mg/kg; out of 6 mice. It counts as functional. Summed up: as §2
The subject of assay [19] is Mus musculus. The assay can be described thus: In vivo evaluation of 30 day survival against P388 lymphocytic leukemia in CD2F1 male mice at dose 30 mg/kg; out of 6 mice. The assay is classed as functional. A digest of the protocol: as §2
The subject of assay [20] is Mus musculus. The assay can be described thus: In vivo evaluation of percent increase in life span (ILS) against P388 lymphocytic leukemia in infected CD2F1 male mice and at 30 dose mg/kg. The assay is classed as functional. Summed up:
as §1

In assay [21] the test system is Mus musculus. The description is as §7. It counts as functional, organism-based. On the set-up: dose 160 mg/kg. Summed up:
as §2

The test system of assay [22] is Mus musculus. The assay can be described thus: (§8) In vivo evaluation of 30 day survival against P388 lymphocytic leukemia in CD2F1 male mice at dose 40 mg/kg; out of 6 mice. The assay is classed as functional, organism-based. On the set-up: dose 40 mg/kg. Summed up: as §2
Assay [23] deals with Mus musculus. The assay can be described thus: In vivo evaluation of percent increase in life span (ILS) against P388 lymphocytic leukemia in infected CD2F1 male mice and at 40 dose mg/kg. The assay is classed as functional. Summed up: as §1
Assay [24] deals with Mus musculus. The description is as §6. Also on record: dose 80 mg/kg. The assay is classed as functional, organism-based. Summed up: as §2
For assay [25], the system named is Mus musculus. The assay is described as §5. The assay is classed as functional, organism-based. Summed up:
as §1

Assay [26] deals with Mus musculus. Put plainly: In vivo evaluation of 30 day survival against P388 lymphocytic leukemia in CD2F1 male mice at dose 6 mg/kg; out of 6 mice. The assay is classed as functional. A digest of the protocol: as §2
The subject of assay [27] is Mus musculus. The assay can be described thus: In vivo evaluation of 30 day survival against P388 lymphocytic leukemia in CD2F1 male mice at dose 12 mg/kg; out of 6 mice. The assay is classed as functional. A digest of the protocol: as §2
The test system of assay [28] is Mus musculus. Put plainly: In vivo evaluation of percent increase in life span (ILS) against P388 lymphocytic leukemia in infected CD2F1 male mice and at 12 dose mg/kg. It counts as functional. A digest of the protocol:
as §1

For assay [29], the system named is Mus musculus. The assay can be described thus: In vivo evaluation of percent increase in life span (ILS) against P388 lymphocytic leukemia in infected CD2F1 male mice and at 25 dose mg/kg. The assay is classed as functional. Summed up:
as §1

The subject of assay [30] is Mus musculus. The assay can be described thus: In vivo evaluation of 30 day survival against P388 lymphocytic leukemia in CD2F1 male mice at dose 25 mg/kg; out of 6 mice. The assay is classed as functional. A digest of the protocol: as §2
In assay [31] the test system is Mus musculus. The assay is described as §8. The assay is classed as functional. A digest of the protocol:
as §2

Assay [32] deals with Mus musculus. The assay can be described thus: In vivo evaluation of 30 day survival against P388 lymphocytic leukemia in CD2F1 male mice at dose 7.5 mg/kg; out of 6 mice. It counts as functional. A digest of the protocol:
as §2

Regarding `S=P(N1CC1)(N1CC1)N1CC1` [THIOTEPA], the ILS with Mus musculus [1] was 141%; in the assay with Mus musculus [2], 83%. Moreover, in the assay on Mus musculus [3], the “30 day survival / total” value is given as 0.

In the case of `CN(C1CC(C)(C)N([O])C(C)(C)C1)P(=S)(NCCCl)N1CC1` (centres undefined), the ILS in the assay with Mus musculus [4] stood at 20%; with Mus musculus [6], 13%. Besides, the 30 day survival / total with Mus musculus [5] and in the assay on Mus musculus [7] was 0 each time.

Regarding `CC1(C)CC(OP(=O)(N2CC2)N2CC2)CC(C)(C)N1O`, the “30 day survival / total” value with Mus musculus [8] and with Mus musculus [10] was 0 in each case. The ILS in the assay on Mus musculus [9] was -2% and 23%.

Turning to `CN(C1CC(C)(C)N([O])C(C)(C)C1)P(=S)(N1CC1)N1CC1`, the ILS in the assay on Mus musculus [11] is 27% and 16%. The 30 day survival / total in the assay on Mus musculus [7] and in the assay with Mus musculus [12] was 0 throughout.

Turning to `CC1(C)CC(OP(=O)(N2CC2)N2CC2)CC(C)(C)N1[O]`, the 30 day survival / total with Mus musculus [8] and in the assay with Mus musculus [7] was 0 each time. Moreover, the ILS with Mus musculus [4] stood at 5%; in the assay with Mus musculus [6] it was 29%.

With `CN(C1CC(C)(C)N(O)C(C)(C)C1)P(=S)(N1CC1)N1CC1`, in the assay on Mus musculus [13], the ILS is 4%. The “30 day survival / total” value in the assay with Mus musculus [10] and with Mus musculus [14] was 0 each time.

Take `CC1(C)CC(OP(=S)(NCCCl)NCCCl)CC(C)(C)N1O`: the ILS in the assay with Mus musculus [15] is 33%; with Mus musculus [16], 15%. Also, the “30 day survival / total” value in the assay on Mus musculus [17] and in the assay on Mus musculus [18] was 0 throughout.

As to `CC1(C)CC(OC(=O)NP(=O)(N2CC2)N2CC2)CC(C)(C)N1O`, the ILS with Mus musculus [4] was 25%; in the assay on Mus musculus [20] it was 48%. Besides, the “30 day survival / total” value with Mus musculus [19] and in the assay with Mus musculus [10] was 0 in each case.

`CC1(C)CC(OP(=S)(NCCCl)NCCCl)CC(C)(C)N1[O]`: the ILS in the assay on Mus musculus [15] is 44%; in the assay with Mus musculus [23] it was 17% and 13%; in the assay on Mus musculus [25], 30%. The 30 day survival / total with Mus musculus [21], in the assay on Mus musculus [22], in the assay with Mus musculus [24] and in the assay on Mus musculus [12] was 0 in each case.

As to `CC1(C)CC(OC(=O)NP(=O)(N2CC2)N2CC2)CC(C)(C)N1[O]`, the ILS with Mus musculus [4] is 42%; in the assay with Mus musculus [20] it was 81%.

With `CC1(C)CC(OP(=S)(N2CC2)N2CC2)CC(C)(C)N1[O]`, the figures for the “30 day survival / total” value in the assay on Mus musculus [26], in the assay with Mus musculus [27] and in the assay on Mus musculus [10] were 0, 1 and 0, respectively. Besides, the ILS is -8% with Mus musculus [4], 45% with Mus musculus [1] and 103% with Mus musculus [28].

For `CC1(C)CC(NP(=S)(N2CC2)N2CC2)CC(C)(C)N1[O]`, the values for the ILS in the assay with Mus musculus [29], with Mus musculus [13] and with Mus musculus [6] were 96%, 52% and 34%, respectively. In addition, the “30 day survival / total” value in the assay on Mus musculus [8], in the assay on Mus musculus [30] and in the assay on Mus musculus [14] was 0 each time.

Turning to `CN(C1CC(C)(C)NC(C)(C)C1)P(=S)(N1CC1)N1CC1`, the “30 day survival / total” value in the assay on Mus musculus [8] and in the assay with Mus musculus [10] was 0 in each case. Besides, the ILS is on record as 33% in the assay on Mus musculus [4] and 20% in the assay with Mus musculus [6].

`CC1(C)CC(NP(=S)(N2CC2)N2CC2)CC(C)(C)N1O`: the “30 day survival / total” value in the assay with Mus musculus [8] and in the assay on Mus musculus [10] was 0 throughout. The figures for the ILS in the assay with Mus musculus [4] and in the assay with Mus musculus [6] were 34% and 25%, respectively.

`CC1(C)CC(NP(=S)(N2CC2)N2CC2)CC(C)(C)N1`: the “30 day survival / total” value in the assay with Mus musculus [19] and in the assay on Mus musculus [31] was 0 each time. The ILS in the assay with Mus musculus [23] was found to be 88%; with Mus musculus [20] it was 41%.

`CC1(C)CC(OP(=S)(N2CC2)N2CC2)CC(C)(C)N1O`: the “30 day survival / total” value in the assay on Mus musculus [32], in the assay on Mus musculus [10] and with Mus musculus [14] was 0 each time.
